# Source: PubChem BioAssay
# KDM4C inh: inhibitors of GASC-1 (KDM4C) histone demethylase, primary screen, biochemical, single concentration HTS. GST-KDM4C 2-372, H3K9me3 peptide, LANCE TR-FRET. inhibition, % at 12.5 µM. hit rate 0.15% among 96,000;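 active = mean replicate inhibition above about 25%, with at least 55% of replicates also reaching it, limit read from the data, passing the limit was not always enough; inconclusive = only one of those two conditions met; inactive = neither condition met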
# Target sequence (Q9H3R0 2-372 limits assumed): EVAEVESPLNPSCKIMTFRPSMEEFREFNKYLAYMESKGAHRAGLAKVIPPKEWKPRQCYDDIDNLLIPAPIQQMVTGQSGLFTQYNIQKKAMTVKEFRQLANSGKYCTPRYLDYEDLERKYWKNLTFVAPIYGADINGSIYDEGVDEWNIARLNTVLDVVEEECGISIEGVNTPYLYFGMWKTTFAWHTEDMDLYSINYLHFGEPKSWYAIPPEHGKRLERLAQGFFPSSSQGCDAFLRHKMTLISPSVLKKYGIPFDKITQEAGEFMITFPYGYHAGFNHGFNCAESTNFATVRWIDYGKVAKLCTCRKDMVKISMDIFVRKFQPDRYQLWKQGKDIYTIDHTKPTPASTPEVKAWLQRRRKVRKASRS
#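 System – N-terminal GST-fused human GASC-1 (KDM4C) fragment, residues 2-372 · Input – enzyme final amount 10 nM · Technique – LANCE TR-FRET, Eu antibody, ULight-streptavidin, EDTA, ex 340 nm, em 618/671 nm · Medium – HEPES buffer, pH 7.5, plus ascorbate · Incubation – enzyme reaction 30 min, then detection 60 min, both room temperature · Reagent – H3K9me3 peptide with Fe(II)/2OG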
# IDH1 R132H inh: inhibitors of IDH1 R132H reductase, primary screen, biochemical, plate reader, single point | diaphorase/resazurin fluorescence, 60 min | inhibition, % at 10 µM | hit rate 0.18% among 70,000 | AID 624101, 2012; in the data active = inhibition above about 34%; inconclusive = no clear call, values can overlap the other calls; inactive = below about 11%
# T cruzi growth-1: T. cruzi intracellular proliferation inhibitors, primary screen, cell-based, beta-gal Tulahuen parasites, NIH3T3 host, luminescence. hit rate 5.9% among 77,000. T. cruzi beta-gal in NIH3T3, GalScreen luminescence, 90 h. inhibition, % at 8.34 µM. AID 624255, 2012;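 active = mean inhibition above about 93%, with at least 55% of replicates each passing it, limit read from the data, passing the limit was not always enough; inconclusive = only one of those two conditions holds; inactive = neither condition holds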
# T cruzi growth-2: T. cruzi intracellular proliferation inhibitors, confirmation, cell-based, NIH3T3 host, beta-gal parasite, luminescence, cherry-pick | hit rate 72% among 5,600 | shares compounds with T cruzi growth-1 | T. cruzi beta-gal in NIH3T3, GalScreen luminescence, 90 h | inhibition, % at 8.35 µM | AID 651739, 2012;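 active = mean replicate inhibition above about 95% and at least 55% of replicates individually reaching it, limit read from the data; inconclusive = only one of the two criteria is met; inactive = neither criterion is met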
# T cruzi growth-3: inhibitors of intracellular T. cruzi replication, confirmation, NIH3T3 host cells, beta-gal parasites, cherry-pick, set 2. shares compounds with T cruzi growth-1. hit rate 21% among 5,600. T. cruzi beta-gal in NIH3T3, GalScreen luminescence, 90 h. inhibition, % at 2.09 µM;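 active = mean inhibition above about 95%, with at least 55% of replicates also reaching it, limit read from the data; inconclusive = meets just one of the two conditions; inactive = meets neither condition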
# NIH3T3 tox: cytotoxicity in mouse NIH/3T3 fibroblasts, confirmation, cytotoxicity control for T. cruzi proliferation inhibitor project, cell-based, cherry-pick, single point | shares compounds with T cruzi growth-1 | NIH/3T3 viability, CellTiter-Glo ATP luminescence, 90 h | cytotoxicity (signal decrease), % at 8.35 µM | hit rate 14% among 5,600;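 active = mean signal decrease across replicates above about 35% based on untreated-well scatter, with enough replicates individually passing, limit read from the data; inconclusive = no rule stated though some were filed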
# 3T3 cytotox 2: NIH/3T3 fibroblast cytotoxicity, confirmation, cytotoxicity control, cell-based, cherry-pick, single point, set 2; inhibition, % at 24.9 µM; NIH/3T3 viability, CellTiter-Glo ATP luminescence, 90 h; hit rate 56% among 5,600; shares compounds with T cruzi growth-1;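 active = mean loss of cell viability signal at or above a set limit, and enough replicates individually reaching it; inconclusive = meets only the mean limit or only the replicate share; inactive = meets neither condition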
# A number is an active result; n = inactive; u = inconclusive; x = no result given. This is one part of a sample in which hits are shown more often than they occur.
SMILES,KDM4C inh,IDH1 R132H inh,T cruzi growth-1,T cruzi growth-2,T cruzi growth-3,NIH3T3 tox,3T3 cytotox 2
COc1cccc(NC(=O)N(C)C[C@H]2Oc3ncc(C#Cc4ccncc4)cc3C(=O)N([C@@H](C)CO)C[C@@H]2C)c1,n,n,x,x,x,x,x
N#C[C@@H]1[C@H](c2ccccc2)[C@@H](CO)N1C(=O)c1cc(Cl)cc(Cl)c1,n,x,n,x,x,x,x
O=C(C[C@H]1CC[C@@H]2[C@H](COC[C@@H](O)CN2S(=O)(=O)c2cccc(Cl)c2)O1)Nc1ccc(-c2ccccc2)cc1,n,x,103,n,108,52,105
C[C@@H]1CN([C@H](C)CO)C(=O)c2cc(NC(=O)Nc3ccccc3)ccc2O[C@@H](C)CCCCO[C@@H]1CN(C)C(=O)Cc1ccccc1,n,n,n,x,x,x,x
C[C@@H]1CCCCO[C@H](CN(C)C(=O)Nc2cccc3ccccc23)[C@H](C)CN([C@@H](C)CO)C(=O)c2cc(NC(=O)Nc3ccc(F)cc3)ccc2O1,n,x,101,112,n,n,n
C[C@@H]1CN([C@@H](C)CO)C(=O)CCCn2cc(nn2)CO[C@H]1CN(C)CC1CC1,n,n,n,x,x,x,x
CCS(=O)(=O)NCC[C@@H]1CC[C@@H](NC(=O)C2CCOCC2)[C@H](CO)O1,n,n,n,x,x,x,x
C[C@@H]1CCCCO[C@@H](CN(C)C(=O)Nc2ccc3c(c2)OCO3)[C@@H](C)CN([C@@H](C)CO)C(=O)c2cc(NC(=O)Cc3ccccc3)ccc2O1,n,x,n,x,x,x,x
CC(=O)N1[C@@H]2Cn3c(ccc(C4=CCCCC4)c3=O)[C@H]1[C@@H](C(=O)N[C@H](C)c1ccccc1)[C@@H]2CO,n,x,n,x,x,x,x
O=C(NC1CCCCC1)N1CC(=O)N2[C@H](CO)[C@H](c3ccc(-c4cccnc4)cc3)[C@@H]2C1,n,x,x,x,x,x,x
C[C@@H]1CN([C@@H](C)CO)C(=O)Cc2cc(NS(=O)(=O)c3ccc(Cl)cc3)ccc2O[C@H]1CN(C)C,n,n,x,x,x,x,x
CCC(=O)N(C)C[C@H]1Oc2cc(C#CC3CCCCC3)ccc2S(=O)(=O)N([C@@H](C)CO)C[C@H]1C,n,x,n,x,x,x,x
COc1ccccc1-c1ccc([C@@H]2[C@@H](CO)N(C(=O)C3CC3)[C@H]2C#N)cc1,n,x,105,n,n,n,n
CC(C)C#Cc1ccc2c(c1)O[C@@H](CN(C)C(=O)C1CCCCC1)[C@H](C)CN([C@@H](C)CO)S2(=O)=O,n,x,n,x,x,x,x
Cc1ccccc1S(=O)(=O)N(C)C[C@H]1OCc2ccccc2-c2c(n(C)c3ccccc23)C(=O)N([C@H](C)CO)C[C@H]1C,n,n,n,x,x,x,x
C[C@@H]1CN([C@H](C)CO)S(=O)(=O)c2ccc(-c3ccc(F)cc3)cc2O[C@H]1CN(C)C(=O)Nc1ccccc1F,n,x,n,x,x,x,x
Cc1ccc(S(=O)(=O)Nc2ccc3c(c2)C(=O)N([C@H](C)CO)C[C@@H](C)[C@@H](CN(C)Cc2ccc(C(F)(F)F)cc2)OCCCC[C@@H](C)O3)cc1,n,n,x,x,x,x,x
C/C=C/c1ccc2c(c1)O[C@H](CN(C)CC1CC1)[C@H](C)CN([C@H](C)CO)S2(=O)=O,n,n,n,x,x,x,x
C[C@@H]1CCCCO[C@@H](CN(C)C(=O)Nc2ccc3c(c2)OCO3)[C@H](C)CN([C@@H](C)CO)C(=O)c2cc(NC(=O)NC3CCCCC3)ccc2O1,n,x,n,x,x,x,x
CC(C)C#Cc1ccc2c(c1)O[C@H](CN(C)C(=O)c1cccc(F)c1)[C@H](C)CN([C@@H](C)CO)S2(=O)=O,n,n,118,109,n,n,78
CCCC#Cc1ccc([C@H]2[C@H]3CN(CC4CC4)CCCCN3[C@H]2CO)cc1,n,x,n,x,x,x,x
CCC(=O)N1CC2(CN(C(=O)Cc3ccccc3)C2)c2c(n(C)c3cc(OC)ccc23)[C@@H]1CO,n,x,x,x,x,x,x
C[C@@H]1CN([C@H](C)CO)C(=O)c2cc(NC(=O)Nc3cccc4ccccc34)ccc2O[C@@H]1CN(C)S(=O)(=O)c1ccc(Cl)cc1,n,n,98,107,n,n,49
O=C(Nc1ccc(Cl)cc1)N1C[C@H]2[C@@H](c3ccccc31)[C@H](CO)N2CC1CCCCC1,n,x,n,x,x,x,x
O=C(C[C@@H]1CC[C@@H](NS(=O)(=O)c2ccccc2)[C@@H](CO)O1)NCCN1CCCCC1,n,n,n,x,x,x,x
SMILES,KDM4C inh,IDH1 R132H inh,T cruzi growth-1,T cruzi growth-2,T cruzi growth-3,NIH3T3 tox,3T3 cytotox 2
COc1ccccc1-c1ccc([C@@H]2[C@@H](C#N)N(C(=O)C3CC3)[C@@H]2CO)cc1,n,x,104,n,n,n,n
N#Cc1ccc(-c2ccc3c(c2)[C@H]2[C@H](CCN2C(=O)C2CCCCC2)[C@@H](CO)N3)cc1,n,x,n,x,x,x,x
C[C@H](CO)N1C[C@H](C)[C@@H](CN(C)C(=O)Cc2ccccn2)Oc2ncc(C#CC3CC3)cc2C1=O,n,x,104,n,n,n,36
O=C(C[C@@H]1CC[C@H]2[C@@H](COC[C@H](O)CN2C(=O)Nc2ccc(Cl)c(Cl)c2)O1)NCc1ccncc1,n,x,128,98,n,n,39
C[C@@H]1CN([C@H](C)CO)C(=O)c2cc(NS(=O)(=O)c3ccc(Cl)cc3)ccc2O[C@@H](C)CCCCO[C@H]1CN(C)C(=O)Nc1ccccc1,n,n,u,101,n,n,n
O=C(C[C@H]1CC[C@@H]2[C@H](COC[C@H](O)CN2C(=O)Nc2ccc(Cl)c(Cl)c2)O1)NCc1ccc(Cl)c(Cl)c1,n,x,106,96,n,n,104
O=C(C[C@@H]1C[C@@H]2c3cc(NS(=O)(=O)c4ccc(F)cc4)ccc3O[C@@H]2[C@@H](CO)O1)N1CCCCC1,n,n,x,x,x,x,x
COc1ccc(S(=O)(=O)N(C)C[C@H]2Oc3ccc(NC(=O)c4ccncc4)cc3CC(=O)N([C@@H](C)CO)C[C@H]2C)cc1,n,n,n,x,x,x,x
C[C@H]1CN([C@@H](C)CO)C(=O)c2cc(NS(=O)(=O)c3ccc(F)cc3)ccc2O[C@H]1CN(C)S(=O)(=O)c1cn(C)cn1,n,n,x,x,x,x,x
